Results on 22 compounds are retold here after ChEMBL document CHEMBL1122057, “Synthesis and structure--activity relationship of nonyl 3-acyldithiocarbazates and related compounds for uncoupling activities” (J Med Chem, 1982).

The species named for assay [1] is Rattus norvegicus. As to the kind of experiment: Concentration required for the maximal release of state 4 respiration of rat liver mitochondria using succinate as substrate. Format: functional. The procedure, abridged:
(§1)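 Rat liver mitochondria isolated by a prior method, about 0.7 mg/mL in most runs. Medium: 200 mM sucrose, 2 mM MgCl2, 1 mM EDTA, 10 mM potassium phosphate pH 7.2, 25 °C. Substrate 10 mM succinate plus rotenone 1 μg/mg protein. O2 uptake in state 4 followed by Clark electrode after compound addition. Value is the concentration giving maximal release of respiration.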

Assay [2] is filed under the species Rattus norvegicus. As to the kind of experiment: Concentration required for the maximal release of state 4 respiration of rat liver mitochondria, relative to N'-Benzoyl-hydrazinecarbodithioic acid nonyl ester. It is filed as functional, organism-based.
Assay [3] is filed under the species Rattus norvegicus. As to the kind of experiment: Concentration required for the maximal release of state 4 respiration of rat liver mitochondria using succinate as substrate; Inactive. Format: functional. In a few lines: as §1

Active and inactive are the calls of the source. No cut-off for these calls is given here.

`CCCCCCCCCS/C(=N/NC(=O)c1ccccc1)SC` yielded a C100 in the assay filed under Rattus norvegicus [1] of 30.1 µM. The compound also yielded an RA in the assay listed under Rattus norvegicus [2] of 9.3.
Consider `CCCCCCCCCS/C(=N/N(C)C(=O)c1ccccc1)SC`, for which the C100 entry in the assay listed under Rattus norvegicus [3] is “inactive”. This compound also gave an RA in the assay filed under Rattus norvegicus [2] of 0.
`CCCCCCCCCS/C(S)=N/NC(=O)C1CCCCC1` registered a C100 in the assay listed under Rattus norvegicus [1] of 4.52 µM. For the same compound, the RA in the assay listed under Rattus norvegicus [2] was 35.
Consider `CCCCCCCCCS/C(S)=N/c1ccccc1`, for which the C100 entry in the assay filed under Rattus norvegicus [3] was “inactive”. The compound further displayed an RA in the assay listed under Rattus norvegicus [2] of 0.
As to `CCCCCCCCCSC(=S)NC(=O)c1ccccc1`, the C100 in the assay listed under Rattus norvegicus [1] was 27.9 µM. In addition, the RA in the assay filed under Rattus norvegicus [2] came to 5.7.
Regarding `CCCCCCCCCS/C(S)=N/Nc1ccccc1`, the C100 in the assay filed under Rattus norvegicus [1] worked out at 1530 µM. For the same compound, the RA in the assay filed under Rattus norvegicus [2] was found to be 0.1.
`CCCCCCCCCSC(=S)N(C)NC(=O)c1ccccc1`: the C100 in the assay filed under Rattus norvegicus [1] worked out at 40.3 µM. In the assay filed under Rattus norvegicus [2], this compound returned an RA of 6.9.
For the compound `CCCCCCCCCS/C(S)=N/NC(=O)c1ccc(Cl)cc1`, in the assay filed under Rattus norvegicus [1], the C100 was 1.46 µM. This compound returned an RA in the assay filed under Rattus norvegicus [2] of 109.
For the compound `CCCCCCCCCSC(=S)N(C)N(C)C(=O)c1ccccc1`, the C100 result in the assay filed under Rattus norvegicus [3] is “inactive”. This compound showed an RA in the assay filed under Rattus norvegicus [2] of 0.
In turn, `CCCCCCCCCS/C(S)=N/N=C/c1ccccc1` gave a C100 in the assay filed under Rattus norvegicus [1] of 604 µM. The same compound showed an RA in the assay listed under Rattus norvegicus [2] of 0.26.
In the assay listed under Rattus norvegicus [1], `CCCCCCCCCS/C(S)=N/NC(=O)c1ccccn1` displayed a C100 of 1.42 µM. This compound displayed an RA in the assay filed under Rattus norvegicus [2] of 112.
`CCCCCCCCCS/C(S)=N/NC(=O)c1ccc(Cl)c(Cl)c1` yielded a C100 in the assay listed under Rattus norvegicus [1] of 1.93 µM. This compound had an RA in the assay listed under Rattus norvegicus [2] of 82.
Taken in the same sequence, the figures for `CCCCCCCCCS/C(S)=N/NC(=O)c1cccc2ccccc12` were 3.36 µM and 47.
In the assay listed under Rattus norvegicus [1], `CCCCCCCCCS/C(S)=N/Cc1ccccc1` showed a C100 of 360 µM. This compound returned an RA in the assay filed under Rattus norvegicus [2] of 0.44.
Taken in the same sequence, the figures for `CCCCCCCCCS/C(S)=N/NC(C)=O` were 457 µM and 0.61.
In the assay listed under Rattus norvegicus [1], `CCCCCCCCCS/C(S)=N/NC(=O)c1ccc(N(C)C)cc1` gave a C100 of 6.9 µM. The same compound gave an RA in the assay filed under Rattus norvegicus [2] of 23.
In the assay filed under Rattus norvegicus [1], `CCCCCCCCCS/C(S)=N/NC(=O)c1ccc(OC)cc1` came in with a C100 of 2.46 µM. The compound further gave an RA in the assay filed under Rattus norvegicus [2] of 65.
The matching figures for `CCCCCCCCCS/C(S)=N/NC(=O)c1ccc([N+](=O)[O-])cc1`: 1.27 µM and 125.
Consider `CCCCCCCCCS/C(S)=N/NC(=O)c1ccccc1`, for which the C100 in the assay filed under Rattus norvegicus [1] came out at 1.59 µM. Moreover, the RA in the assay filed under Rattus norvegicus [2] came to 100.
The matching figures for `CCCCCCCCCS/C(S)=N/NCc1ccccc1`: 8350 µM and 0.02.
`CCCCCCCCCS/C(S)=N/NC(=O)c1ccc(F)cc1` displayed a C100 in the assay filed under Rattus norvegicus [1] of 1.57 µM. In the assay listed under Rattus norvegicus [2], this compound returned an RA of 101.
Consider `CCCCCCCCCS/C(S)=N/N(C)C(=O)c1ccccc1`, for which the C100 in the assay listed under Rattus norvegicus [1] worked out at 112 µM. In the assay listed under Rattus norvegicus [2], this compound showed an RA of 1.3.
